Laboratory results from ChEMBL document CHEMBL4811244, “Design and synthesis of 1H-pyrazolo[3,4-b]pyridines targeting mitogen-activated protein kinase kinase 4 (MKK4) - A promising target for liver regeneration” (Eur J Med Chem, 2021).

Experiments:
[1] = target: T1, Dual specificity mitogen-activated protein kinase kinase 7 (Homo sapiens, UniProt O14733); assay: Binding affinity to wild-type human full length MKK7 (M1 to R419 residues) expressed in mammalian expression system by Kinomescan method
T1 sequence (O14733 whole entry): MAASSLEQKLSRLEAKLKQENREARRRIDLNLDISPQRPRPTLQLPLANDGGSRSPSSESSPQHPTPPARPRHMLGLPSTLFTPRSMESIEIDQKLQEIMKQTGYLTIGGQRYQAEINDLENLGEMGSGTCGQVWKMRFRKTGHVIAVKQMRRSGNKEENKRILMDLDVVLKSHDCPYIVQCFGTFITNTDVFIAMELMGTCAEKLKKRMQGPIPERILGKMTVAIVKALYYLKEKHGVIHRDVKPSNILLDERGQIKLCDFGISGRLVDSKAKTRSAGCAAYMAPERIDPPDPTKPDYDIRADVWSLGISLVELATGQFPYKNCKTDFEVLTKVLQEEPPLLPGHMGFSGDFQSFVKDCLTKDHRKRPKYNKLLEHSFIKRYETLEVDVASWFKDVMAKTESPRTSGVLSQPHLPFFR
Method in brief: (§1)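 Dissociation constants (Kd, nM) were determined by KINOMEscan competition-binding assay, in duplicate.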

[2] = target: T2, Dual specificity mitogen-activated protein kinase kinase 7 (Homo sapiens) (UniProt O14733); assay: Binding affinity to wild-type human full length MKK7 (M1 to R419 residues) expressed in mammalian expression system assessed as residual binding level at 100 nM by Kinomescan method relative to control
T2 sequence (whole entry): T1 sequence (O14733 whole entry)

[3] = target: Serine/threonine-protein kinase B-raf (Homo sapiens, UniProt P15056); assay: Binding affinity to wild-type human partial length BRAF (S429 to E741 residues) expressed in mammalian expression system by Kinomescan method
[4] = target: Mitogen-activated protein kinase 8 (Homo sapiens, UniProt P45983); assay: Binding affinity to wild-type human full length JNK1 (M1 to Q384 residues) expressed in mammalian expression system by Kinomescan method
[5] = target: T3, Mitogen-activated protein kinase kinase kinase kinase 5 (Homo sapiens, UniProt Q9Y4K4); assay: Binding affinity to wild-type human partial length MAP4K5 (M1 to P297 residues) expressed in bacterial expression system by Kinomescan method; method in brief: as §1
Target sequence in this assay (Q9Y4K4 whole entry, the tested form may be a part): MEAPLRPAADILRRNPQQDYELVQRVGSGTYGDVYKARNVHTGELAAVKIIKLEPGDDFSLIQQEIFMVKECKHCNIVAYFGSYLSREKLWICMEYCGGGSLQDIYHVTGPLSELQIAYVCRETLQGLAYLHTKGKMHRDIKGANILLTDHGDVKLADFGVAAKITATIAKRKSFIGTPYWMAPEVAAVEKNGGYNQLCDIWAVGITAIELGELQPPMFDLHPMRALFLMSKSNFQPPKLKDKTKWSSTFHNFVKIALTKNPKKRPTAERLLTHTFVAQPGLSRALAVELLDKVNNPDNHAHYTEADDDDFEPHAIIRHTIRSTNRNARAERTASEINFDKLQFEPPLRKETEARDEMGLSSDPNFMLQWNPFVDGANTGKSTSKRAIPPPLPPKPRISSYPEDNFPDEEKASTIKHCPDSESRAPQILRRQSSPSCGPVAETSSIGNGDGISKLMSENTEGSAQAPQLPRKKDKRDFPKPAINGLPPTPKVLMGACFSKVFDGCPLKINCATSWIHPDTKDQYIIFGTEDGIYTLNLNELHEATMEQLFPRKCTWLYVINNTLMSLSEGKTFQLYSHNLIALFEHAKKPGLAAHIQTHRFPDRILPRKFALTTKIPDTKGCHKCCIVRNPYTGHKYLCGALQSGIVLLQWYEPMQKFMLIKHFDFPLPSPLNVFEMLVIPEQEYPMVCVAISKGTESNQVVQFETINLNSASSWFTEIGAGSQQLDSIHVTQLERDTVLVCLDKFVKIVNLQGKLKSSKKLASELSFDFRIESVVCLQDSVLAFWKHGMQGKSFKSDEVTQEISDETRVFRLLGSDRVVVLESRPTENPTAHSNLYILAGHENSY

[6] = target: T4, Mitogen-activated protein kinase kinase kinase 20 (Homo sapiens, UniProt Q9NYL2); assay: Binding affinity to wild-type human partial length ZAK (M1 to L331 residues) expressed in bacterial expression system by Kinomescan method; method in brief: as §1
Target sequence in this assay (Q9NYL2 whole entry, the tested form may be a part): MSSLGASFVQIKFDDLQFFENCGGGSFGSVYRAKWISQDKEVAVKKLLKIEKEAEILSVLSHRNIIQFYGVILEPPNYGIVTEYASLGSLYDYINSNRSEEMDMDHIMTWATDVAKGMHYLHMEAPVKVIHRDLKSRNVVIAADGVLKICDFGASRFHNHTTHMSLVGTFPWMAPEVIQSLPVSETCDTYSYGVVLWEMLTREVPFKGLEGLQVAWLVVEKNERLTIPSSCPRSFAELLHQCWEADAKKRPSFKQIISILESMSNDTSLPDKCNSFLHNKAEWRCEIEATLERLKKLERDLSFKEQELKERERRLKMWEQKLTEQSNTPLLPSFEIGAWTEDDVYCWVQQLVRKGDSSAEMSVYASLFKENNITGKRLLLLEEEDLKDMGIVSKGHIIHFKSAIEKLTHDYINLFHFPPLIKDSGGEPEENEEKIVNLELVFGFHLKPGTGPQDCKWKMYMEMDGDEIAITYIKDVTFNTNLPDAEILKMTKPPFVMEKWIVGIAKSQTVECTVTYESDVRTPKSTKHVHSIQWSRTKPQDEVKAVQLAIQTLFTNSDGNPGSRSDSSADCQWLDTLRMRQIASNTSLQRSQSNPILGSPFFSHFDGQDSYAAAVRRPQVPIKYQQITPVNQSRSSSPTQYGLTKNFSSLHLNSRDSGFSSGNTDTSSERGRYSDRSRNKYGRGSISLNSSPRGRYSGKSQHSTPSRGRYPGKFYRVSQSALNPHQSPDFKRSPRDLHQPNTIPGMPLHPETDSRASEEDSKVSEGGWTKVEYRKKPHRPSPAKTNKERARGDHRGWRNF

[7] = target: T4, Mitogen-activated protein kinase kinase kinase 20; assay: Binding affinity to wild-type human partial length ZAK (M1 to L331 residues) expressed in bacterial expression system assessed as residual binding level at 100 nM by Kinomescan method relative to control
Target sequence in this assay (Q9NYL2 2-800 limits assumed): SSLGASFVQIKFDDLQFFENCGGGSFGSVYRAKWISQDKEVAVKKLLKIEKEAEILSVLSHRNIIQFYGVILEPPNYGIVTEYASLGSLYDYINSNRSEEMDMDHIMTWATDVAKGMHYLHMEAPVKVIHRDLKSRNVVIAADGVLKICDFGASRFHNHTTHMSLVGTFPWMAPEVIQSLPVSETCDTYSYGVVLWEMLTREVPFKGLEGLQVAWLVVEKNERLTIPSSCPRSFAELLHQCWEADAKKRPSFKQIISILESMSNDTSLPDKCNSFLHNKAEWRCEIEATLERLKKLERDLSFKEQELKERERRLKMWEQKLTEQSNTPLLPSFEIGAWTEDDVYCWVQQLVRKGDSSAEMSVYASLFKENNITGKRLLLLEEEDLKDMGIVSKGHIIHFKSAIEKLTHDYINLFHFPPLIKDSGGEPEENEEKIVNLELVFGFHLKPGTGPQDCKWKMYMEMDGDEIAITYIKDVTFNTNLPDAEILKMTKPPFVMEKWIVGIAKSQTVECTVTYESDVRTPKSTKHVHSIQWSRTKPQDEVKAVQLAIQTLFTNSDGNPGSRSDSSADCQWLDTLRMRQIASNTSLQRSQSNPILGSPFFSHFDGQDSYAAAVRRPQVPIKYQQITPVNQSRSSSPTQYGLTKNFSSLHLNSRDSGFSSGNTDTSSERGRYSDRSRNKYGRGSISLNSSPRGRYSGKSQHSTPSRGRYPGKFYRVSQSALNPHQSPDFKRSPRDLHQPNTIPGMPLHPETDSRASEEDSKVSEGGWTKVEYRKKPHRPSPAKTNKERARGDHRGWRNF

[8] = target: T3, Mitogen-activated protein kinase kinase kinase kinase 5; assay: Binding affinity to wild-type human partial length MAP4K5 (M1 to P297 residues) expressed in bacterial expression system assessed as residual binding level at 100 nM by Kinomescan method relative to control
Target sequence in this assay (Q9Y4K4 whole entry, looked up, the tested form may be a part): as the sequence (Q9Y4K4 whole entry, the tested form may be a part) above

Sequence of Serine/threonine-protein kinase B-raf (P15056 whole entry, the tested form may be a part): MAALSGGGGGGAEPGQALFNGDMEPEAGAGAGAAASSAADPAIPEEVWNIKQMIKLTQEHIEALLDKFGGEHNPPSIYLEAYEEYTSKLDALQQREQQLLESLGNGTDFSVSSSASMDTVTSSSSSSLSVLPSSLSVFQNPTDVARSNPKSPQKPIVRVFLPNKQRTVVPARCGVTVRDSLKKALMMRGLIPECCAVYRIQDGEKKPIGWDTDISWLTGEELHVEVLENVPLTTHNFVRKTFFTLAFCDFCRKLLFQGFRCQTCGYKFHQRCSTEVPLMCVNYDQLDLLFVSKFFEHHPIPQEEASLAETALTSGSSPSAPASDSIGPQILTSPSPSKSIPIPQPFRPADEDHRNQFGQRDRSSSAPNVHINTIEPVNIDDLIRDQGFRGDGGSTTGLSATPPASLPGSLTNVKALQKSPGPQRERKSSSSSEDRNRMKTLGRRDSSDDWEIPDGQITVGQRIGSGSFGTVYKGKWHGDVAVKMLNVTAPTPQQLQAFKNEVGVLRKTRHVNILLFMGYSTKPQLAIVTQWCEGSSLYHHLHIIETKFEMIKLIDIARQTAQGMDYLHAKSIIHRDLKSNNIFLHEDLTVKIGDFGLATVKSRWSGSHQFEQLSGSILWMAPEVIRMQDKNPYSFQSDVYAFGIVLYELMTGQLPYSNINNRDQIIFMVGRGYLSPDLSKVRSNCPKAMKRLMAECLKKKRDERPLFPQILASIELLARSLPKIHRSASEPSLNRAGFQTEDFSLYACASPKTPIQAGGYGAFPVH
Sequence of Mitogen-activated protein kinase 8 (P45983 whole entry, the tested form may be a part): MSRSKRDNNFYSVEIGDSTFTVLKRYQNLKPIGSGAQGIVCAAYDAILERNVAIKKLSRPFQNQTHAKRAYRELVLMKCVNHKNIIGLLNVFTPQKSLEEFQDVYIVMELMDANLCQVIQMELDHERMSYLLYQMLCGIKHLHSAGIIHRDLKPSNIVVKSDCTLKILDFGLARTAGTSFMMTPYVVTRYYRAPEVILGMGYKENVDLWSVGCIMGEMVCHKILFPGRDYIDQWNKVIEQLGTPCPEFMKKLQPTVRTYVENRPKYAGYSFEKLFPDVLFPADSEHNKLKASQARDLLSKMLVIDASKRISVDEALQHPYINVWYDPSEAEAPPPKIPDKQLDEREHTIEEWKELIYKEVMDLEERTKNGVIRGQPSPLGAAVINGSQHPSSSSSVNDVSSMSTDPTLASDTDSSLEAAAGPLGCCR

- Kd [1]: 5000 nM
- Activity [2]: 100%
- Kd [3]: 610 nM
- Kd [4]: 140 nM
- Kd [5]: 5.8 nM
- Kd [6]: 9.5 nM
- Activity [7]: 1.8%
- Activity [8]: 1.4%
SMILES: Nc1ccc(-c2cnc3[nH]nc(C(=O)c4c(F)ccc(NS(=O)(=O)Cc5ccccc5)c4F)c3c2)cc1
